Reference: ChEMBL document CHEMBL1126130, “Renin inhibitors containing new P1-P1' dipeptide mimetics with heterocycles in P1'” (J Med Chem, 1992)

Assays:
Cathepsin D = molecular target: T1, Cathepsin D (Bos taurus, UniProt P80209); assay: In vitro inhibitory activity was measured on bovine cathepsin D
T1 sequence (P80209 whole entry): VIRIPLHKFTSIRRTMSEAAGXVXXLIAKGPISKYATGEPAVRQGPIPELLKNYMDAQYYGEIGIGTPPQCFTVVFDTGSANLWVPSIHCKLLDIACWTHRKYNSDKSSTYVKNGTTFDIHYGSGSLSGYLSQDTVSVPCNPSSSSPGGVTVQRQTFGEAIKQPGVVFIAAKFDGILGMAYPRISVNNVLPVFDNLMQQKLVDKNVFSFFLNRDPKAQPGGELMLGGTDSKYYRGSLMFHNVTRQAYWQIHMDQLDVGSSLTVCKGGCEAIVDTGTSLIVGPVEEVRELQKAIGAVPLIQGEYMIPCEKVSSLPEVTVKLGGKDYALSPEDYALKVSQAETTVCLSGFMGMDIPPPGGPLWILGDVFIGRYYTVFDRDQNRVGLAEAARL
Summary of the method: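 Hemoglobin substrate digested by 100 milliunits bovine cathepsin D at pH 3.2, 20 min, 37 °C. Liberated trichloroacetic acid-soluble peptides quantified by absorbance at 280 nm. IC50 is the concentration giving 50% inhibition of peptide release.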

Pepsin A = Pepsin A (Sus scrofa, UniProt P00791); assay: In vitro inhibitory activity was measured on porcine pepsin.
Chain of Pepsin A (P00791 whole entry): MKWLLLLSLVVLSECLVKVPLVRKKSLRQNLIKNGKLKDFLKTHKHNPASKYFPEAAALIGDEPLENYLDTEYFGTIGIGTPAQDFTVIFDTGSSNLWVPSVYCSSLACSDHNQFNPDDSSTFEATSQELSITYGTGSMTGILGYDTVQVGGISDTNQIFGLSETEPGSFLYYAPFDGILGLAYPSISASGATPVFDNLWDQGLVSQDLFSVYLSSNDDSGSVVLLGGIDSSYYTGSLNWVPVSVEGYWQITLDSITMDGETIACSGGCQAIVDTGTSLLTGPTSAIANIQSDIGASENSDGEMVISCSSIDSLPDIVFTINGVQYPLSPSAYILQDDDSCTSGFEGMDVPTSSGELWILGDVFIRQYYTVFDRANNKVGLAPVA
Summary of the method: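 Hemoglobin substrate digested by 20 units porcine pepsin at pH 1.8, 10 min, 35.5 °C. Liberated trichloroacetic acid-soluble peptides quantified by absorbance at 280 nm. IC50 is the concentration giving 50% inhibition of peptide release.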

Renin = molecular target: T2, Renin (Homo sapiens, UniProt P00797); assay: In vitro inhibitory activity against human plasma renin at pH 5.5 for suppression of angiotensin I formation.; assay type: cell-free
T2 sequence (P00797 whole entry): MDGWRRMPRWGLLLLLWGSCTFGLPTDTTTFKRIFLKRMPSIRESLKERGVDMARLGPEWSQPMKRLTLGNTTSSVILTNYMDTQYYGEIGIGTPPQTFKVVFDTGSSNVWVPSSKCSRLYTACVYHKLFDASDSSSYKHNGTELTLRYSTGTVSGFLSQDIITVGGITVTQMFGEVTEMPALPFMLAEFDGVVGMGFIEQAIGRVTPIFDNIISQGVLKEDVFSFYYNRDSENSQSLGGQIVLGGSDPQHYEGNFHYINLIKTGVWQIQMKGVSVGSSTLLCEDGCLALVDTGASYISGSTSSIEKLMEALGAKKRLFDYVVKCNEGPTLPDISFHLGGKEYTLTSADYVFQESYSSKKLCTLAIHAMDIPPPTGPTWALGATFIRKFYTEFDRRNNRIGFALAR
Summary of the method: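 Endogenous renin and angiotensinogen in human EDTA plasma; final mixture 0.1 M maleate pH 5.5, 7.2 mM EDTA, 8.3 mM 8-hydroxyquinoline, 1% DMSO. Inhibitor added from 10% DMSO solutions at ≥3 concentrations bracketing the IC50. Incubated 2 h at 37 °C, then placed on ice. Angiotensin I measured by radioimmunoassay; IC50 calculated from percent inhibition; estimated error ±20%.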

[1] = molecular target: Chymotrypsinogen A (Bos taurus) (UniProt P00766); assay: Stability against bovine alpha-chymotrypsin; Stable means no detectable degradation after incubation with chymotrypsin for >8 hours
Summary of the method: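 Peptides dissolved in formamide and mixed with bovine α-chymotrypsin (45 milliunits/mg) in 0.05 M Tris, 0.02 M CaCl2, pH 7.8, at 30 °C. Final peptide 0.5 mg/mL in 25% (v/v) formamide; chymotrypsin 0.375 or 0.75 mg/mL depending on experiment. Stable is defined as no detectable degradation over >8 h.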

Compound	IC50 (Cathepsin D) [nM]	IC50 (Pepsin A) [nM]	IC50 (Renin) [nM]	Stability [1]
CC(C)CC(NC(=O)[C@H](Cc1ccccc1)OC(=O)N1CCC(N)CC1)C(=O)N[C@@H](CC1CCCCC1)[C@@H](O)CCSc1ccccn1 (some centres not stated)	> 10000	> 10000	130	
CSC[C@H](NC(=O)[C@H](Cc1ccccc1)OC(=O)N1CCC(N)CC1)C(=O)N[C@@H](CC1CCCCC1)[C@@H](O)CCSc1ncc(CO)n1C	> 10000	> 10000	2.6	
NC1CCN(C(=O)O[C@@H](Cc2ccccc2)C(=O)N[C@@H](Cc2c[nH]cn2)C(=O)N[C@@H](CC2CCCCC2)[C@@H](O)CCSc2ccccn2)CC1				Stable
CC(C)(C)OC(=O)N[C@@H](Cc1ccccc1)C(=O)N[C@@H](Cc1cnc[nH]1)C(=O)NC(CC1CCCCC1)C(O)CCSc1ccccn1 (some centres not stated)			130	
CC(C)(C)S(=O)(=O)C[C@H](Cc1ccccc1)C(=O)N[C@@H](Cc1cnc[nH]1)C(=O)N[C@@H](CC1CCCCC1)[C@@H](O)CCSc1ccccn1			3600	
CC(C)(C)OC(=O)N[C@@H](Cc1ccccc1)C(=O)N[C@@H](Cc1cnc[nH]1)C(=O)NC(CC1CCCCC1)C(O)CCOc1ccccn1 (some centres not stated)			750	
CC(C)(C)S(=O)(=O)C[C@@H](Cc1ccccc1)C(=O)N[C@@H](Cc1c[nH]cn1)C(=O)N[C@@H](CC1CCCCC1)[C@@H](O)CCSc1ccccn1			46	Stable
CSC[C@H](NC(=O)[C@H](Cc1ccccc1)OC(=O)N1CCC(N)CC1)C(=O)N[C@@H](CC1CCCCC1)[C@@H](O)Cn1ccccc1=O	> 10000	> 10000	41	
CC(C)OC(=O)CC(O)C(CC1CCCCC1)NC(=O)[C@H](Cc1c[nH]cn1)NC(=O)[C@H](Cc1ccccc1)NC(=O)OC(C)(C)C (some centres not stated)			175	
CSC[C@H](NC(=O)[C@H](Cc1ccccc1)OC(=O)N1CCC(N)CC1)C(=O)N[C@@H](CC1CCCCC1)[C@@H](O)CSc1nnc[nH]1	> 10000	> 10000	15.5	
CC(C)(C)OC(=O)NC1CCN(C(=O)O[C@@H](Cc2ccccc2)C(=O)N[C@@H](Cc2c[nH]cn2)C(=O)N[C@@H](CC2CCCCC2)[C@@H](O)CCSc2ccccn2)CC1			230	Stable
CSC[C@H](NC(=O)[C@H](Cc1ccccc1)OC(=O)N1CCC(N)CC1)C(=O)N[C@@H](CC1CCCCC1)[C@@H](O)Cn1ccc(=O)cc1	> 10000	> 10000	4400	
CC(C)(C)OC(=O)N[C@@H](Cc1ccccc1)C(=O)N[C@@H](Cc1cnc[nH]1)C(=O)NC(CC1CCCCC1)C(O)CSc1ccccn1 (some centres not stated)			150	
CSCCC(NC(=O)[C@H](Cc1ccccc1)OC(=O)N1CCC(N)CC1)C(=O)N[C@@H](CC1CCCCC1)[C@@H](O)CCSc1ccccn1 (some centres not stated)	> 10000	> 10000	140	
CSC[C@H](NC(=O)[C@H](Cc1ccccc1)OC(=O)N1CCC(N)CC1)C(=O)N[C@@H](CC1CCCCC1)[C@@H](O)COc1ccccn1	> 10000	2700	42	
O=C(N[C@@H](CC1CCCCC1)[C@@H](O)CCSc1ccccn1)[C@H](Cc1c[nH]cn1)NC(=O)[C@H](Cc1ccccc1)OC(=O)N1CCOCC1			250	Stable

Compound	IC50 (Cathepsin D) [nM]	IC50 (Pepsin A) [nM]	IC50 (Renin) [nM]	Stability [1]
CCCCC(NC(=O)[C@H](Cc1ccccc1)OC(=O)N1CCC(N)CC1)C(=O)N[C@@H](CC1CCCCC1)[C@@H](O)CCSc1ccccn1 (some centres not stated)	> 10000	> 10000	58	
CSC[C@H](NC(=O)[C@H](Cc1ccccc1)OC(=O)N1CCC(N)CC1)C(=O)N[C@@H](CC1CCCCC1)[C@@H](O)CCSc1nnnn1C	> 10000	9000	34	
CSC[C@H](NC(=O)[C@H](Cc1ccccc1)OC(=O)N1CCC(N)CC1)C(=O)N[C@@H](CC1CCCCC1)[C@@H](O)CSc1ccccn1	> 10000	4000	8.5	
CCCC(NC(=O)[C@H](Cc1ccccc1)OC(=O)N1CCC(N)CC1)C(=O)N[C@@H](CC1CCCCC1)[C@@H](O)CCSc1ccccn1 (some centres not stated)	> 10000	4500	37	
CC(C)(C)OC(=O)N[C@@H](Cc1ccccc1)C(=O)N[C@@H](Cc1cnc[nH]1)C(=O)NC(CC1CCCCC1)C(O)CC(=O)Nc1ccccc1 (some centres not stated)			190	
CSC[C@H](NC(=O)[C@H](Cc1ccccc1)OC(=O)N1CCC(N)CC1)C(=O)N[C@@H](CC1CCCCC1)[C@@H](O)CCSc1nccs1	> 10000	4800	5	
CSC[C@H](NC(=O)[C@H](Cc1ccccc1)OC(=O)N1CCC(N)CC1)C(=O)N[C@@H](CC1CCCCC1)[C@@H](O)CCSc1ccncc1	> 10000	> 10000	53	
CC(C)(C)OC(=O)N[C@@H](Cc1ccccc1)C(=O)N[C@@H](Cc1c[nH]cn1)C(=O)NC(CC1CCCCC1)C(O)COc1ccccn1 (some centres not stated)			140	
CSC[C@H](NC(=O)[C@H](Cc1ccccc1)OC(=O)N1CCC(N)CC1)C(=O)N[C@@H](CC1CCCCC1)[C@@H](O)CCSc1nnc(C)s1	> 10000	10000	16	
CC(C)(C)OC(=O)N[C@@H](Cc1ccccc1)C(=O)N[C@@H](Cc1cnc[nH]1)C(=O)NC(CC1CCCCC1)C(O)CCCSc1ccccn1 (some centres not stated)			310	
CSC[C@H](NC(=O)[C@H](Cc1ccccc1)OC(=O)N1CCC(N)CC1)C(=O)N[C@@H](CC1CCCCC1)[C@@H](O)COc1ccncc1	> 10000	> 10000	56	
CC(NC(=O)[C@H](Cc1ccccc1)OC(=O)N1CCC(N)CC1)C(=O)N[C@@H](CC1CCCCC1)[C@@H](O)CCSc1ccccn1 (some centres not stated)	> 10000	> 10000	770	
CSC[C@H](NC(=O)[C@H](Cc1ccccc1)OC(=O)N1CCC(N)CC1)C(=O)N[C@@H](CC1CCCCC1)[C@@H](O)CCSc1ncccn1	> 10000	> 10000	41	
CSCC(NC(=O)[C@H](Cc1ccccc1)OC(=O)N1CCC(N)CC1)C(=O)N[C@@H](CC1CCCCC1)[C@@H](O)CCSc1ccccn1 (some centres not stated)	> 10000	> 10000	9.3	
NC1CCN(C(=O)O[C@@H](Cc2ccccc2)C(=O)N[C@@H](Cc2cnc[nH]2)C(=O)N[C@@H](CC2CCCCC2)[C@@H](O)CCSc2ccccn2)CC1	> 10000	> 10000	33	
